The source made the active and inactive calls. The rule behind the calls is not given here.
Key:
Danio rerio = organism: Danio rerio; test: Antiangiogenesis activity in EGFP-labelled zebrafish embryo assessed as reduction in formation of dorsal aorta at 1.25 to 5 uM incubated for overnight by fluorescence microscopic analysis; format: functional, organism-based; settings: dose 1.25-5 µM
Summary of the method: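 Transgenic FLK:EGFP zebrafish kept at 28 °C, pH 7.2−7.4, 14 h light/10 h dark. Embryos at 30 hpf incubated overnight with compound at 1.25, 2.5 or 5 μM beside a blank control. Fish anaesthetized, then vessels imaged by fluorescence microscopy.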

MDA-MB-231 [1] = test: Antitumor activity against human MDA-MB-231 cells xenografted in SCID mouse assessed as tumor growth inhibition at 40 mg/kg, po qd for 15 days and measured every 3 days; format: functional; settings: MDA-MB-231, po, 360 h, time 15 day
Summary of the method: (§1)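 SCID mice (5−6 weeks) injected subcutaneously with 100 μL of cells at 5 × 10^7/mL. At 150−200 mm3 mice randomized, 6 per group. Oral compounds given in water with 25% PEG400 plus 5% DMSO; paclitaxel given 10 mg/kg/week iv. Tumor volume a×b²/2 and body weight measured every 3 days. Inhibition rate (c−d)/c×100% against vehicle control.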

MDA-MB-231 [2] = test: Antitumor activity against human MDA-MB-231 cells xenografted in SCID mouse assessed as tumor growth inhibition at 40 mg/kg, po qd for 21 days and measured every 3 days; format: functional; settings: MDA-MB-231, po, 504 h, time 21 day; summary of the method: as §1
[3] = Toxicity in SCID mouse xenografted with MDA-MB-231 cells assessed as change in body weight at 40 mg/kg, po qd for 15 days and measured every 3 days; format: organism-based; settings: in vivo, 360 h, dose 40 mg/kg/day, time 15 day
[4] = Half-life in Sprague-Dawley rat at 10 mg/kg, po administered via gavage by LC-MS analysis; format: ADME, organism-based; settings: in vivo
[5] = Tmax in Sprague-Dawley rat at 10 mg/kg, po administered via gavage by LC-MS analysis; format: ADME, organism-based; settings: in vivo
[6] = target: Ribosomal protein S6 kinase alpha-3 (Homo sapiens, UniProt P51812); test: Inhibition of human recombinant RSK2 (2 to end residues) using KKKNRTLSVA as substrate incubated for 40 mins in presence of [gamma33P-ATP] by radiometric scintillation counting analysis
Summary of the method: (§2)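 Radiometric kinase assay run as an external profiling service, with ATP at the Km of each kinase. IC50 values are means of two independent experiments.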

[7] = target: Platelet-derived growth factor receptor beta (Homo sapiens, UniProt P09619); test: Inhibition of human recombinant PDGFRbeta (557 to end residues) using poly(Glu, Tyr)4:1 as substrate incubated for 40 mins in presence of [gamma33P-ATP] by radiometric scintillation counting analysis
[8] = target: High affinity nerve growth factor receptor (Homo sapiens, UniProt P04629); test: Inhibition of human recombinant TRKA (440 to end residues) using KKKSPGEYVNIEFG as substrate incubated for 40 mins in presence of [gamma33P-ATP] by radiometric scintillation counting analysis; summary of the method: as §2
[9] = target: BDNF/NT-3 growth factors receptor (Homo sapiens, UniProt Q16620); test: Inhibition of human recombinant TRKB (455 to end residues) using poly(Glu,Tyr)4:1 as substrate incubated for 40 mins in presence of [gamma33P-ATP] by radiometric scintillation counting analysis
HCC1937 = test: Antiproliferative activity against human HCC1937 cells assessed as reduction in cell viability incubated for 72 hrs by MTT assay; format: functional, cell-based; settings: HCC1937, 72 h
Summary of the method: (§3)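 MTT viability assay. ATCC cell lines were grown in designated medium with 10% FBS at 37 °C, 5% CO2. Cells seeded at 1500−30000 per well and incubated 24 h, then exposed to compound (0−10 μg/mL) for 72 h. MTT added for 2−4 h. Formazan dissolved in DMSO (adherent) or acidified SDS overnight (suspension), absorbance read at 570 nm. Triplicates; IC50 calculated.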

BT-474 = test: Antiproliferative activity against human BT-474 cells assessed as reduction in cell viability incubated for 72 hrs by MTT assay; format: functional, cell-based; settings: BT-474, 72 h; summary of the method: as §3
MDA-MB-415 = test: Antiproliferative activity against human MDA-MB-415 cells assessed as reduction in cell viability incubated for 72 hrs by MTT assay; format: functional, cell-based; settings: MDA-MB-415, 72 h; summary of the method: as §3
A-375 = test: Antiproliferative activity against human A-375 cells assessed as reduction in cell viability incubated for 72 hrs by MTT assay; format: functional, cell-based; settings: A-375, 72 h; summary of the method: as §3
HT-29 = test: Antiproliferative activity against human HT-29 cells assessed as reduction in cell viability incubated for 72 hrs by MTT assay; format: functional, cell-based; settings: HT-29, 72 h; summary of the method: as §3
L929 = test: Cytotoxicity against mouse L929 cells assessed as reduction in cell viability incubated for 72 hrs by MTT assay; format: cell-based; settings: L929, 72 h; summary of the method: as §3
MDA-MB-231 [10] = test: Induction of apoptosis in human MDA-MB-231 cells assessed as late apoptotic cells at 0.01 uM incubated for 24 hrs by annexin V-FITC and propidium iodide staining based flow cytometry analysis (reference value: 0.85 %); format: functional
MDA-MB-231 [11] = test: Induction of apoptosis in human MDA-MB-231 cells assessed as live cells at 0.03 uM incubated for 24 hrs by annexin V-FITC and propidium iodide staining based flow cytometry analysis (reference value: 96.95 %); format: functional
MDA-MB-231 [12] = test: Induction of apoptosis in human MDA-MB-231 cells assessed as early apoptotic cells at 0.03 uM incubated for 24 hrs by annexin V-FITC and propidium iodide staining based flow cytometry analysis (reference value: 2 %); format: functional
MDA-MB-231 [13] = test: Induction of apoptosis in human MDA-MB-231 cells assessed as necrotic cells at 0.1 uM incubated for 24 hrs by annexin V-FITC and propidium iodide staining based flow cytometry analysis (reference value: 0.2 %); format: functional
MDA-MB-231 [14] = test: Induction of apoptosis in human MDA-MB-231 cells assessed as late apoptotic cells at 0.1 uM incubated for 24 hrs by annexin V-FITC and propidium iodide staining based flow cytometry analysis (reference value: 0.85 %); format: functional
[15] = target: Proto-oncogene tyrosine-protein kinase Src (Homo sapiens) (UniProt P12931); test: Inhibition of Src in human MDA-MB-231 cells assessed as reduction in phosphorylation of Src incubated for 20 hrs by Western blot analysis; format: cell-based
Summary of the method: (§4)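 MDA-MB-231 cells treated with a series of concentrations for 20 h at 37 °C. Cells washed with ice-cold saline and lysed in RIPA buffer with protease cocktail. Lysates cleared at 12000 rpm for 10 min at 4 °C and protein quantified by Bradford. Equal protein separated by SDS-PAGE, transferred to PVDF and probed with antibodies.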

[16] = Acute toxicity in Sprague-Dawley rat assessed as histopathological changes in heart at 100 mg/kg, po administered as single dose measured after 24 hrs by H and E staining based light microscope analysis; format: organism-based; settings: in vivo
Summary of the method: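 Sprague-Dawley rats received a single oral dose of 100 mg/kg in sterile water with 25% (v/v) PEG400 plus 5% DMSO. Organs were examined by histology and immunohistochemistry for pathological changes. Behaviour and side effects were checked daily.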

MDA-MB-231 [17] = test: Inhibition of Fra1 expression in human MDA-MB-231 cells at >0.03 uM incubated for 20 hrs by Western blot analysis; format: functional, cell-based; settings: dose microM >0.03, time 20.0 hrs; summary of the method: as §4

High affinity nerve growth factor receptor, sequence (P04629 whole entry): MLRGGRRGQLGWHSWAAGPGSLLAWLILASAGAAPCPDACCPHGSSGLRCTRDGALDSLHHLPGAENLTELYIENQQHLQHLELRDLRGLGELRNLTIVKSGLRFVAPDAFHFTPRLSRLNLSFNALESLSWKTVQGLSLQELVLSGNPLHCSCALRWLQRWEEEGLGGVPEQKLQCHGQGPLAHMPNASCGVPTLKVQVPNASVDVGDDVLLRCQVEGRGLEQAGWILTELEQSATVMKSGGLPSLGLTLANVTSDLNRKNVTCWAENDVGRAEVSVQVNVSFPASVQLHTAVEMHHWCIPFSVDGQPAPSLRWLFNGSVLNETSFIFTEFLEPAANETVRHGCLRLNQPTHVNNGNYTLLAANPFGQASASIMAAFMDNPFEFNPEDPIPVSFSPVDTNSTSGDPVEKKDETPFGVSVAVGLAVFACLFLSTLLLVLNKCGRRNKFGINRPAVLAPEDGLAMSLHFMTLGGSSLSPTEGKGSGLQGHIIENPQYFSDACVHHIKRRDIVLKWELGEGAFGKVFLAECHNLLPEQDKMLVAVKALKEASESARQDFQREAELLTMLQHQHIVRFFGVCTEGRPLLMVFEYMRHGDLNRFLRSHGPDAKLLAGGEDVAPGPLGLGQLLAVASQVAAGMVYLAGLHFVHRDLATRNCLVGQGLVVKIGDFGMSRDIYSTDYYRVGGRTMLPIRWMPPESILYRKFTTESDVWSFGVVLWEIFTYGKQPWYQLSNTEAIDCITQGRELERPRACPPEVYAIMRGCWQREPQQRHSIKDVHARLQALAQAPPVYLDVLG
BDNF/NT-3 growth factors receptor, sequence (Q16620 whole entry): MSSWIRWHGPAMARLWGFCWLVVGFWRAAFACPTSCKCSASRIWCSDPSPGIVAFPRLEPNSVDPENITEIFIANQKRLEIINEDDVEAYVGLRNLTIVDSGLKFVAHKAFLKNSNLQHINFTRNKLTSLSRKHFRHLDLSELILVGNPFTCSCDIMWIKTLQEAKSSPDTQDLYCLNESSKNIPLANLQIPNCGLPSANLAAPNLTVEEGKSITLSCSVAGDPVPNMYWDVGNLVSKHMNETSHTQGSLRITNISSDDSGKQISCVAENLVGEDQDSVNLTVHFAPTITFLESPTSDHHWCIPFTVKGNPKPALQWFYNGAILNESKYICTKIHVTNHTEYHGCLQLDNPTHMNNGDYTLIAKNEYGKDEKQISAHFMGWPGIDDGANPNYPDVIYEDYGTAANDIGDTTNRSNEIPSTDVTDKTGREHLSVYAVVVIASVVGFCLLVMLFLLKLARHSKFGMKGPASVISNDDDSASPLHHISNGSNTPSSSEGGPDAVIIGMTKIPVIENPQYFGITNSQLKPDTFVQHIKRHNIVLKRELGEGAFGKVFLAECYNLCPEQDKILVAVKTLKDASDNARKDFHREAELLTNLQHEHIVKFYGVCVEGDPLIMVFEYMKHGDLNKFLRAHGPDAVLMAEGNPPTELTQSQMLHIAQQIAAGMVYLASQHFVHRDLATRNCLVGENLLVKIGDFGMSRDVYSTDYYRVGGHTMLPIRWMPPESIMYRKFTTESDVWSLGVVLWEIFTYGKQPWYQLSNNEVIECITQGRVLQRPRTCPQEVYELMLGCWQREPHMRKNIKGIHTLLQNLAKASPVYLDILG
Proto-oncogene tyrosine-protein kinase Src (Homo sapiens), sequence (P12931 2-536 limits assumed): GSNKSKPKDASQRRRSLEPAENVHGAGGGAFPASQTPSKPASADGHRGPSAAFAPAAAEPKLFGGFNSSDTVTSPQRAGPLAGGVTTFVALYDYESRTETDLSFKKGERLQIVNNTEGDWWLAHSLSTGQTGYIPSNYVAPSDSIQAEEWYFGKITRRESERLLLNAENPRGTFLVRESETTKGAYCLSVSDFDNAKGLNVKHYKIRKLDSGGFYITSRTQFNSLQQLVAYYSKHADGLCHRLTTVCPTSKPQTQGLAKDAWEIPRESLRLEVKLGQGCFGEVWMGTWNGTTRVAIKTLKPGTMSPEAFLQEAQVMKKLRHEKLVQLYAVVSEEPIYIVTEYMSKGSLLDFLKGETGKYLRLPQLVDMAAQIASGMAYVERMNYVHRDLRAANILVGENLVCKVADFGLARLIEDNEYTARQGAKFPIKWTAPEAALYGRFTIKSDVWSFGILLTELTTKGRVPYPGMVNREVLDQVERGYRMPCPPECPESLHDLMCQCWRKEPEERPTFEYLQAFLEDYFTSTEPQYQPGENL
Platelet-derived growth factor receptor beta, sequence (P09619 whole entry): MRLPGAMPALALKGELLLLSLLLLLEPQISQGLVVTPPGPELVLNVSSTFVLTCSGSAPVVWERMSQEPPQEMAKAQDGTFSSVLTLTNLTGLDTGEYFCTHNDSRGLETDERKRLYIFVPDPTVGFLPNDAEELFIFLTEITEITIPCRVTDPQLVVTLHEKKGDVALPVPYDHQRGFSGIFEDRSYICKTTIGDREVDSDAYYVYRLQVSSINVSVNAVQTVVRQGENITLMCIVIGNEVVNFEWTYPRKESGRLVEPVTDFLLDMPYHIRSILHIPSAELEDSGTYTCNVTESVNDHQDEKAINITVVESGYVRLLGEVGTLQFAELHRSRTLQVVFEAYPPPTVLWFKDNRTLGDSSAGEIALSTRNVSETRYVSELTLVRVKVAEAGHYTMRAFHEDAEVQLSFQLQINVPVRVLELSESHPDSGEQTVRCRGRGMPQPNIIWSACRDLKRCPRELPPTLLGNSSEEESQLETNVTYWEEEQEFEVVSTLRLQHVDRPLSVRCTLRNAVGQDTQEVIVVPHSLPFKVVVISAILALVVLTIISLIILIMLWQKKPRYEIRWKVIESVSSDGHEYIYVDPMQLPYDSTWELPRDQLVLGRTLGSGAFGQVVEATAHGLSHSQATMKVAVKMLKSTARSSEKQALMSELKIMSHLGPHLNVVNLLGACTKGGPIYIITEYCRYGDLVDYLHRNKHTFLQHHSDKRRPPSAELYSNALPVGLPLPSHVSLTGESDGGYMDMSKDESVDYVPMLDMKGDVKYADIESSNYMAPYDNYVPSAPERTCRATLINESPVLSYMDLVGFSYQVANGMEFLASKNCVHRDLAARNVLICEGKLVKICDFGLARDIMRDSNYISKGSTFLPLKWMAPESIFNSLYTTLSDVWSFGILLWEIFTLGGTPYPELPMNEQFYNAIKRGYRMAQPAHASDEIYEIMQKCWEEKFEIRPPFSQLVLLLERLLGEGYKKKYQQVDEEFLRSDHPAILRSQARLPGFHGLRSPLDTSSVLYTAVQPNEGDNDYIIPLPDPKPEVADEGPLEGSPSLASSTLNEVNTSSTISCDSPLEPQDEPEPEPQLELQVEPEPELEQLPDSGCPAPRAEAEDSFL
Ribosomal protein S6 kinase alpha-3, sequence (P51812 whole entry): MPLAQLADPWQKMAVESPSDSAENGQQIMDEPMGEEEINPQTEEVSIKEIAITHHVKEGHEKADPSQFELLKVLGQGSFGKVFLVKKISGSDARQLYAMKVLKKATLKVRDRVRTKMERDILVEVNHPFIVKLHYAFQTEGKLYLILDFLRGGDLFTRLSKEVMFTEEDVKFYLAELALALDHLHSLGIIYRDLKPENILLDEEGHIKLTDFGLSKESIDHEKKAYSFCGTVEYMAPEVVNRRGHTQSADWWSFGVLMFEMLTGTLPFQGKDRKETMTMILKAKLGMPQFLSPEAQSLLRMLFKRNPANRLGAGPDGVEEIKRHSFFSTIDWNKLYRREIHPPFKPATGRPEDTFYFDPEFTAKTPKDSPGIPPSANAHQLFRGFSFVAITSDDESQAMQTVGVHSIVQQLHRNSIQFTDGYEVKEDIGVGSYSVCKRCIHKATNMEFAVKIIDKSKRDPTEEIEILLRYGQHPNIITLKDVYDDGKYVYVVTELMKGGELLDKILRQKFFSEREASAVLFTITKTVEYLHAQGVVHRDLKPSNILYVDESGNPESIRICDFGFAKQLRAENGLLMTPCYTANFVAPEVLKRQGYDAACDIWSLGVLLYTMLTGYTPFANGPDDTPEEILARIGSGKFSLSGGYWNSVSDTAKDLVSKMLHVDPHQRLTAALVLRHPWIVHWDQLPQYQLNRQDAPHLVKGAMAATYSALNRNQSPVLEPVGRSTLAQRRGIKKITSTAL

Which results are given for `Cc1ccc(NC(=O)c2ccc(C)c(C(F)(F)F)c2)cc1C#Cc1nn([C@H]2CC[C@H](O)CC2)c2ncnc(N)c12`?
Activity (Danio rerio): inactive; inhibition in vivo at 40 mg/kg/day (MDA-MB-231 [1]): 96.2%; inhibition in vivo at 40 mg/kg/day (MDA-MB-231 [2]): 100%; Activity [3]: 3.4%; half-life [4]: 18.9 h; Tmax [5]: 4 h; IC50 [6]: > 10000 nM; IC50 [7]: > 10000 nM; IC50 [8]: > 10000 nM; IC50 [9]: 899 nM; IC50 (HCC1937): 455 nM; IC50 (BT-474): > 10000 nM; IC50 (MDA-MB-415): 10000 nM; IC50 (A-375): 31 nM; IC50 (HT-29): 231 nM; IC50 (L929): > 10000 nM; Activity (MDA-MB-231 [10]): 3.23%; Activity (MDA-MB-231 [11]): 78.36%; Activity (MDA-MB-231 [12]): 8.02%; Activity (MDA-MB-231 [13]): 1.23%; Activity (MDA-MB-231 [14]): 17.35%; inhibition [15]: Dose-dependent effect; Activity [16]: Non-Toxic; inhibition (MDA-MB-231 [17]): Active
